Laboratory results published in ChEMBL document CHEMBL1127414 (J Med Chem, 1994).

How the values were obtained:
[1] = target: T1, Squalene synthase (Mus musculus) (UniProt P53798); assay: Tested for the effective dose required for the incorporation of [5-3H]-mevalonolactone into cholesterol by in vivo mouse assay by peroral administration; type: functional, organism-based
T1 sequence (whole entry): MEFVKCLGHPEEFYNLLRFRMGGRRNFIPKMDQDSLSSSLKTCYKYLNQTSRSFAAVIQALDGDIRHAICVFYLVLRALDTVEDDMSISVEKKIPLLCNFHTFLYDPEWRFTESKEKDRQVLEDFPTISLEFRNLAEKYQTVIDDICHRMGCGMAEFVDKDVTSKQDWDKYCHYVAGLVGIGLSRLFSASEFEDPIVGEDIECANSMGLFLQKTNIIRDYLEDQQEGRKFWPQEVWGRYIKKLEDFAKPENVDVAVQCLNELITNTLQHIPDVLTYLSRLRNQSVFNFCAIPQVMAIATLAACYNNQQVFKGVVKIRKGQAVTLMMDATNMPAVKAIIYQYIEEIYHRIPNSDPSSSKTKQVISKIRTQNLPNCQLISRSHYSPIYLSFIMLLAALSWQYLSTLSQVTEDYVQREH
Outline: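 Female Swiss Webster mice (~25 g), six per group, dosed po by gavage with inhibitor suspended in 5% emulphor. 30 min later, 0.5 μCi/mouse [5-3H]mevalonolactone in saline given sc. Livers removed 30 min after that and saponified in KOH/EtOH overnight at 55 °C, then petroleum-ether extracted. Nonsaponifiable dpm counted. Compounds first tested at a single dose (typically 12 or 24 mg/kg).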

Squalene synthase = target: T2, Squalene synthase (Rattus norvegicus, UniProt Q02769); assay: Tested for inhibition against squalene synthase enzyme in rat liver
T2 sequence (Q02769 whole entry): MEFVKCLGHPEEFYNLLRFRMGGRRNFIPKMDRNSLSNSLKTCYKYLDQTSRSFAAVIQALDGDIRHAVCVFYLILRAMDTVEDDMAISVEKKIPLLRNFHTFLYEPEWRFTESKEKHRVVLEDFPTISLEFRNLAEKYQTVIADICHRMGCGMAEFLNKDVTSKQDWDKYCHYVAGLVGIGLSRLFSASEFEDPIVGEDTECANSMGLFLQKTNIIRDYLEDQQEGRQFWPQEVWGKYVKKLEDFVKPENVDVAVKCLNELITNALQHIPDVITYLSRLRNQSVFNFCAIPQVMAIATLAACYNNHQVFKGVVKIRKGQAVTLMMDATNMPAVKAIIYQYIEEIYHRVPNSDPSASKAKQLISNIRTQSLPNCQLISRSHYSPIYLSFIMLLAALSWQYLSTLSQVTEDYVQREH

[2] = target: T3, Squalene synthase (Rattus norvegicus) (UniProt Q02769); assay: Concentration required to inhibit rat liver squalene synthase enzyme relative to control (L-694,599)
T3 sequence (whole entry): T2 sequence (Q02769 whole entry)
Outline: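 Enzyme from rat liver. […] Inhibitors added in DMSO (0.3% final) as 3-fold serial dilutions, usually up to 30 ng/mL (about 40 nM). IC50 read from % inhibition vs log concentration.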

ED50 [1] | IC50 (Squalene synthase) | Relative activity [2] | SMILES
18 mg/kg | 36.1 nM | 0.02 | C=C(CCC12OC(C(=O)O)C(O)(C(=O)O)C(C(=O)O)(O1)[C@H](OC(C)=O)[C@H]2O)[C@@H](OC(C)=O)[C@H](C)Cc1ccccc1 (stereo not given in full)
9 mg/kg | 9.2 nM | 0.02 | C=C(CCC12OC(C(=O)O)C(O)(C(=O)O)C(C(=O)O)(O1)[C@H](OC(=O)OCC)[C@H]2O)[C@@H](OC(C)=O)[C@H](C)Cc1ccccc1 (stereo not given in full)
4.5 mg/kg | 9.2 nM | 0.07 | C=C(CCC12OC(C(=O)O)C(O)(C(=O)O)C(C(=O)O)(O1)[C@H](OC(=O)CCC)[C@H]2O)[C@@H](OC(C)=O)[C@H](C)Cc1ccccc1 (stereo not given in full)
12 mg/kg | 11 nM | 0.02 | C=C(CCC12OC(C(=O)O)C(O)(C(=O)O)C(C(=O)O)(O1)[C@H](OC(=O)CC)[C@H]2O)[C@@H](OC(C)=O)[C@H](C)Cc1ccccc1 (stereo not given in full)
– | 14 nM | – | C=C(CCC12OC(C(=O)O)C(O)(C(=O)O)C(C(=O)O)(O1)[C@H](OC(=S)NC(C)C)[C@H]2O)[C@@H](OC(C)=O)[C@H](C)Cc1ccccc1 (stereo not given in full)
8 mg/kg | 10 nM | 0.05 | C=C(CCC12OC(C(=O)O)C(O)(C(=O)O)C(C(=O)O)(O1)[C@H](OCCC)[C@H]2O)[C@@H](OC(C)=O)[C@H](C)Cc1ccccc1 (stereo not given in full)
10 mg/kg | 3 nM | 0.1 | C=C(CCC12OC(C(=O)O)C(O)(C(=O)O)C(C(=O)O)(O1)[C@H](OC(=O)OC(C)C)[C@H]2O)[C@@H](OC(C)=O)[C@H](C)Cc1ccccc1 (stereo not given in full)
24 mg/kg | 18 nM | 0.04 | C=C(CCC12OC(C(=O)O)C(O)(C(=O)O)C(C(=O)O)(O1)[C@H](OC(=O)[C@@H](C)CC)[C@H]2O)[C@@H](OC(C)=O)[C@H](C)Cc1ccccc1 (stereo not given in full)
6 mg/kg | 14 nM | 0.05 | C=C(CCC12OC(C(=O)O)C(O)(C(=O)O)C(C(=O)O)(O1)[C@H](OC(=O)NC1CCC1)[C@H]2O)[C@@H](OC(C)=O)[C@H](C)Cc1ccccc1 (stereo not given in full)
8 mg/kg | 17 nM | 0.04 | C=C(CCC12OC(C(=O)O)C(O)(C(=O)O)C(C(=O)O)(O1)[C@H](OC(=O)NCC1CC1)[C@H]2O)[C@@H](OC(C)=O)[C@H](C)Cc1ccccc1 (stereo not given in full)
12 mg/kg | 5.6 nM | 0.06 | C=C(C)CC(=O)O[C@@H]1[C@@H](O)C2(CCC(=C)[C@@H](OC(C)=O)[C@H](C)Cc3ccccc3)OC(C(=O)O)C(O)(C(=O)O)C1(C(=O)O)O2 (stereo not given in full)
20 mg/kg | 25 nM | 0.03 | C=C(CCC12OC(C(=O)O)C(O)(C(=O)O)C(C(=O)O)(O1)[C@H](OC(=O)CCCOC)[C@H]2O)[C@@H](OC(C)=O)[C@H](C)Cc1ccccc1 (stereo not given in full)
11 mg/kg | 16 nM | 0.02 | C=C(CCC12OC(C(=O)O)C(O)(C(=O)O)C(C(=O)O)(O1)[C@H](OC(=O)NCC)[C@H]2O)[C@@H](OC(C)=O)[C@H](C)Cc1ccccc1 (stereo not given in full)
– | 137 nM | 0.002 | CC[C@H](C)C[C@H](C)CCC(=O)O[C@@H]1[C@@H](O)C2(CCCCc3ccccc3)OC(C(=O)O)C(O)(C(=O)O)C1(C(=O)O)O2 (stereo not given in full)
11 mg/kg | – | – | C=C(CCC12OC(C(=O)O)C(O)(C(=O)O)C(C(=O)O)(O1)[C@H](OC(=O)NC)[C@H]2O)[C@@H](OC(C)=O)[C@H](C)Cc1ccccc1 (stereo not given in full)
– | 1800 nM | 0.00014 | CCCC(=O)O[C@@H]1[C@@H](O)C2(CCCCc3cccc4ccccc34)OC(C(=O)O)C(O)(C(=O)O)C1(C(=O)O)O2 (stereo not given in full)
– | 1.2 nM | 0.08 | C=C(CCC12OC(C(=O)O)C(OCCCCCCCCCCCC)(C(=O)O)C(C(=O)O)(O1)[C@H](O)[C@H]2O)[C@@H](OC(C)=O)[C@H](C)Cc1ccccc1 (stereo not given in full)
> 24 mg/kg | – | – | C=C(CCC12OC(C(=O)O)C(O)(C(=O)O)C(C(=O)O)(O1)[C@H](OC(=O)N(C)C)[C@H]2O)[C@@H](OC(C)=O)[C@H](C)Cc1ccccc1 (stereo not given in full)
